Laboratory results reported in ChEMBL document CHEMBL1152541, “Staurosporine tethered peptide ligands that target cAMP-dependent protein kinase (PKA): optimization and selectivity profiling” (Bioorg Med Chem, 2009).
One block for each compound: values may come before it. *1 amine or outer side, *2 acyl side, *3 side chain or, on linkers, in order; H or OH if unused. Where a SMILES comes first, the peptide text is derived from it. Bridges are numbered along the chain shown (N, C = ends). [ ]: non-standard residue; d: D form. The star is where a group is joined. Staurosporine = CO[C@@H]1[C@H](N(C)*)C[C@H]2O[C@]1(C)n1c3ccccc3c3c4c(c5c6ccccc6n2c5c31)C(=O)NC4; Suc = O=C(CCC(=O)[*:2])[*:1]; Dap = NC[C@H](N)C(=O)O; βAla = NCCC(=O)O

Key:
[1] = molecular target: Phosphatidylinositol 4,5-bisphosphate 3-kinase catalytic subunit gamma isoform (Homo sapiens) (UniProt P48736); assay: Ratio of staurosporine to compound binding affinity to PI3Kgamma in presence of DTT
[2] = molecular target: ALK tyrosine kinase receptor (Homo sapiens) (UniProt Q9UM73); assay: Binding affinity to human ALK at 500 nM by cell-based competition binding assay relative to control in presence of DTT
How it was run: (§1)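 Kinase binding profiling ran on a commercial (Ambit) competitive binding screen against a panel of 90 kinases. The screen used reducing conditions with 7.5 mM DTT. To withstand the DTT, the bivalent ligand was tested as its amide isostere, with the disulfide replaced. A staurosporine derivative carrying a 3 β-alanine linker was run as the reference compound.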

[3] = molecular target: Dual specificity mitogen-activated protein kinase kinase 1 (Homo sapiens) (UniProt Q02750); assay: Binding affinity to human MEK1 at 500 nM by cell-based competition binding assay relative to control in presence of DTT
How it was run: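 Kinase binding profile from a commercial panel of 90 kinases, run as a competitive binding assay. The panel was screened under reducing conditions of 7.5 mM DTT. Signal was compared with the untreated control.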

[4] = molecular target: T1, Bone morphogenetic protein receptor type-2 (Homo sapiens) (UniProt Q13873); assay: Binding affinity to human BMPR2 at 500 nM by cell-based competition binding assay relative to control in presence of DTT; how it was run: as §1
T1 sequence (whole entry): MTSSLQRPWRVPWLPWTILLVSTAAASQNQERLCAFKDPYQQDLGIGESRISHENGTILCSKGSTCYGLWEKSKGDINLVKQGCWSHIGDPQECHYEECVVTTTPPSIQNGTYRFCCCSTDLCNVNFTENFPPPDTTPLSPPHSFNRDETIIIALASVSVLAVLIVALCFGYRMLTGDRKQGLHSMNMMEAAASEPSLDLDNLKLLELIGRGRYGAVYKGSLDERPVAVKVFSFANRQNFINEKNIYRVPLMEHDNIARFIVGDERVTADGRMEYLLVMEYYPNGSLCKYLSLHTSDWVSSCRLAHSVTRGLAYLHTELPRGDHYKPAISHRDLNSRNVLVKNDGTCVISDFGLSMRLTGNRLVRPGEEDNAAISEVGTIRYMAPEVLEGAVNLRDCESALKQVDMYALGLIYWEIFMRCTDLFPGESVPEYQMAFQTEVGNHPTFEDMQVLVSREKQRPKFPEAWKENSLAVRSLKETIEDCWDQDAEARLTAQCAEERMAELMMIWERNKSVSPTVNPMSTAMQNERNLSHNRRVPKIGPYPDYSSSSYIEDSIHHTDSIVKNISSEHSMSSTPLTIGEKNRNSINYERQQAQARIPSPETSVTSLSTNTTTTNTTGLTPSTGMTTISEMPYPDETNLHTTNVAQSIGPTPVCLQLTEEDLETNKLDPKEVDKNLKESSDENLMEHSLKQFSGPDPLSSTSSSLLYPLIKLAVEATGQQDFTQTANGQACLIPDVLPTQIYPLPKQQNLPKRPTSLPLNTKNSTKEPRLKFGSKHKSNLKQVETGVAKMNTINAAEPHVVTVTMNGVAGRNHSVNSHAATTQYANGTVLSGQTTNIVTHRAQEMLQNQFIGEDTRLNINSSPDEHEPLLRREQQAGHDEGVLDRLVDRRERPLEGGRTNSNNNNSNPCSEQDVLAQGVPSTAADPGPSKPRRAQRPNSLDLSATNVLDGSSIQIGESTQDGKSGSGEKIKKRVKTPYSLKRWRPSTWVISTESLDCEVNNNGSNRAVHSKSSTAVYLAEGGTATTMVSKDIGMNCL

[5] = molecular target: Mast/stem cell growth factor receptor Kit (Homo sapiens) (UniProt P10721); assay: Binding affinity to human KIT at 500 nM by cell-based competition binding assay relative to control in presence of DTT
How it was run: (§2)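 Competition binding screen (Ambit) across a panel of 90 kinases, scoring test ligand displacement of each kinase's binding relative to control. The screen ran under reducing conditions with 7.5 mM DTT.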

[6] = molecular target: ALK tyrosine kinase receptor (Homo sapiens) (UniProt Q9UM73); assay: Binding affinity to human ALK at 200 nM by cell-based competition binding assay relative to control in presence of DTT; how it was run: as §1
[7] = molecular target: RAC-beta serine/threonine-protein kinase (Homo sapiens) (UniProt P31751); assay: Binding affinity to human AKT2 at 200 nM by cell-based competition binding assay relative to control in presence of DTT; how it was run: as §1
[8] = molecular target: Mitogen-activated protein kinase 11 (Homo sapiens) (UniProt Q15759); assay: Binding affinity to human p38beta at 200 nM by cell-based competition binding assay relative to control in presence of DTT
[9] = molecular target: Dual specificity tyrosine-phosphorylation-regulated kinase 1B (Homo sapiens) (UniProt Q9Y463); assay: Binding affinity to human DYRK1B at 200 nM by cell-based competition binding assay relative to control in presence of DTT
How it was run: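 Commercial (Ambit) competitive kinase-binding panel of 90 kinases measured the binding profile. Run under reducing conditions of 7.5 mM DTT. Binding is expressed relative to control.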

[10] = molecular target: Serine/threonine-protein kinase pim-2 (Homo sapiens) (UniProt Q9P1W9); assay: Binding affinity to human PIM2 at 50 nM by cell-based competition binding assay relative to control in presence of DTT
[11] = molecular target: T1, Bone morphogenetic protein receptor type-2 (Homo sapiens); assay: Binding affinity to human BMPR2 at 50 nM by cell-based competition binding assay relative to control in presence of DTT; how it was run: as §1
[12] = molecular target: Mast/stem cell growth factor receptor Kit (Homo sapiens) (UniProt P10721); assay: Binding affinity to human KIT at 50 nM by cell-based competition binding assay relative to control in presence of DTT; how it was run: as §2
[13] = molecular target: Tyrosine-protein kinase JAK2 (Homo sapiens) (UniProt O60674); assay: Binding affinity to human JAK2 kinase domain 2 at 50 nM by cell-based competition binding assay relative to control in presence of DTT; how it was run: as §2
[14] = molecular target: T2, 3-phosphoinositide-dependent protein kinase 1 (Homo sapiens) (UniProt O15530); assay: Binding affinity to human PDPK1 at 50 nM by cell-based competition binding assay relative to control in presence of DTT
T2 sequence (whole entry): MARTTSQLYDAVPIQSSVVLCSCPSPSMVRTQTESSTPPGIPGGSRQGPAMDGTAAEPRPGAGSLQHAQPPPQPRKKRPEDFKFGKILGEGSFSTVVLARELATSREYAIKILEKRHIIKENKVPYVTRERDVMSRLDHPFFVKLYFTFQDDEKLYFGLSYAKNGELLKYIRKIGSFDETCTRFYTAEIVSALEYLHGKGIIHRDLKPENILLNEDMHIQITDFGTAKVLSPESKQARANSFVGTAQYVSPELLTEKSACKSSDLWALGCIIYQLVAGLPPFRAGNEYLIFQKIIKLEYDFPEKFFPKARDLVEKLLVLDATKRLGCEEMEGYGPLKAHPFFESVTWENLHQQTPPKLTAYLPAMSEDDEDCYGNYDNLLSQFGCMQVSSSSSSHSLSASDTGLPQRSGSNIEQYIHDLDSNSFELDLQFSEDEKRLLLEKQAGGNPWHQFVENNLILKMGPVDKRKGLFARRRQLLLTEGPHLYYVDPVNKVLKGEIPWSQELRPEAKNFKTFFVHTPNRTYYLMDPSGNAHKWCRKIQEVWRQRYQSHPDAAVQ

ALK tyrosine kinase receptor (Homo sapiens), sequence (Q9UM73 19-1620 limits assumed): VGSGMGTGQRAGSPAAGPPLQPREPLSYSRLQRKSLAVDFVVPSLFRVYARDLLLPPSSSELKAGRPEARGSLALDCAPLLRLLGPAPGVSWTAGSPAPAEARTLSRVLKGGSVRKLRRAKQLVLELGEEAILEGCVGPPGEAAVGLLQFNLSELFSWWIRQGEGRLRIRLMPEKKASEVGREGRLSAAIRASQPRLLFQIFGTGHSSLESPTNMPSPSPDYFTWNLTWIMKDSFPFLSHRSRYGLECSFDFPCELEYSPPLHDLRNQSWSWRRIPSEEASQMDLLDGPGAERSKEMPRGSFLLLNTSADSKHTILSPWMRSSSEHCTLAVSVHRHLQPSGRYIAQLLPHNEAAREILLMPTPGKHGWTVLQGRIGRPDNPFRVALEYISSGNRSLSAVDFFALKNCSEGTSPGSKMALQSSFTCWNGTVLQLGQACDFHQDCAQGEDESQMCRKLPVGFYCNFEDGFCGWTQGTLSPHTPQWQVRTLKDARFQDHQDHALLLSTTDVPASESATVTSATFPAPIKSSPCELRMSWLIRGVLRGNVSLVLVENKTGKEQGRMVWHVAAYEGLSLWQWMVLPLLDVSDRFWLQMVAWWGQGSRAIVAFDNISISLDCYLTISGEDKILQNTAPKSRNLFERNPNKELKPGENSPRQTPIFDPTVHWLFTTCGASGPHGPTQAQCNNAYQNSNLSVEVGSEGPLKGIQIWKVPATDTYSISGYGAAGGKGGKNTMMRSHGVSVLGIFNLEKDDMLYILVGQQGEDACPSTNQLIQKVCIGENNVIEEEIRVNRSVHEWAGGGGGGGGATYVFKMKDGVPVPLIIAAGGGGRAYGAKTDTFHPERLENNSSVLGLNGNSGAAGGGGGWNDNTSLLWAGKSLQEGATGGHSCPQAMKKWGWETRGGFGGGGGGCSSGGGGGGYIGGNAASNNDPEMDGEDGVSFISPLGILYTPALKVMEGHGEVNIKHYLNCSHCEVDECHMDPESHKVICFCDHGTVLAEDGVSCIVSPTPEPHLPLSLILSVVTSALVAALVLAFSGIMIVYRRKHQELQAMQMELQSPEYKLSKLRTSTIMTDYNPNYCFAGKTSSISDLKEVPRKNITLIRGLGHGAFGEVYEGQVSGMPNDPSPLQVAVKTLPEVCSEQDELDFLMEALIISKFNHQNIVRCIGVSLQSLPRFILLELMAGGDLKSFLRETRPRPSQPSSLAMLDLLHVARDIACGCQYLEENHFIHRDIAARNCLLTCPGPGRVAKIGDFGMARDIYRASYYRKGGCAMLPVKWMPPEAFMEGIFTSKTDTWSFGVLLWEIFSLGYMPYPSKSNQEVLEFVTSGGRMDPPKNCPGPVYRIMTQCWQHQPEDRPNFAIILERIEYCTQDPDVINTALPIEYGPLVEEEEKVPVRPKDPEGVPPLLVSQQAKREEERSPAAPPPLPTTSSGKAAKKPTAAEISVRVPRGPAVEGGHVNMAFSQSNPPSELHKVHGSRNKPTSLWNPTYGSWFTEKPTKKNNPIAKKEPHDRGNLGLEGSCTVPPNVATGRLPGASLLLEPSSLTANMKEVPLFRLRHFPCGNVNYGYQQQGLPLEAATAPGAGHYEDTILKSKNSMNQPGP
Mast/stem cell growth factor receptor Kit (Homo sapiens), sequence (P10721 whole entry, the tested form may be a part): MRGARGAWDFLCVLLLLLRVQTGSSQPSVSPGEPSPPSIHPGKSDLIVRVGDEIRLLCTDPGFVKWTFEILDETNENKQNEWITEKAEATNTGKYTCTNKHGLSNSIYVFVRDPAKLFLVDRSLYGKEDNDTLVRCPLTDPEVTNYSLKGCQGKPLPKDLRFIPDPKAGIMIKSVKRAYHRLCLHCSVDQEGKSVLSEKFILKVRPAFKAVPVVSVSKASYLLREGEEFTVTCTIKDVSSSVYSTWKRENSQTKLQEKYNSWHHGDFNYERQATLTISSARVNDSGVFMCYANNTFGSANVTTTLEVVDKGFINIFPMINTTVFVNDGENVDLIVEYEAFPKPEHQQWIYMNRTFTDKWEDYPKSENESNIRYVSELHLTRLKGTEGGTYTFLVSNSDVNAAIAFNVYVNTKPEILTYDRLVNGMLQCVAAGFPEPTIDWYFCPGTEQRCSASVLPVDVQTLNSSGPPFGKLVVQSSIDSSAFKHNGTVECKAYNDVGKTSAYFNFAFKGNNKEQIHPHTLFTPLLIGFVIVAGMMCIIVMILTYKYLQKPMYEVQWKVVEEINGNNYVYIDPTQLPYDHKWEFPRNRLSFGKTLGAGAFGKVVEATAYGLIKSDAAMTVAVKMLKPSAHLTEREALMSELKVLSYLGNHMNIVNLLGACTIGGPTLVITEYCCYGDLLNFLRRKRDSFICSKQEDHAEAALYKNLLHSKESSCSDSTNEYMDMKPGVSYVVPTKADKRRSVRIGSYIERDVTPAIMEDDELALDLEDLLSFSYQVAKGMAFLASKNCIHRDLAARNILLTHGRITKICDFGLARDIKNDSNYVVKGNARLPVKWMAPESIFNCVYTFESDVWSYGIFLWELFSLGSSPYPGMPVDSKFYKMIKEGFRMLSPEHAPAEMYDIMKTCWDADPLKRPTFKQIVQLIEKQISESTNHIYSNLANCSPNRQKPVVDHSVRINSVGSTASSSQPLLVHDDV
RAC-beta serine/threonine-protein kinase (Homo sapiens), sequence (P31751 whole entry): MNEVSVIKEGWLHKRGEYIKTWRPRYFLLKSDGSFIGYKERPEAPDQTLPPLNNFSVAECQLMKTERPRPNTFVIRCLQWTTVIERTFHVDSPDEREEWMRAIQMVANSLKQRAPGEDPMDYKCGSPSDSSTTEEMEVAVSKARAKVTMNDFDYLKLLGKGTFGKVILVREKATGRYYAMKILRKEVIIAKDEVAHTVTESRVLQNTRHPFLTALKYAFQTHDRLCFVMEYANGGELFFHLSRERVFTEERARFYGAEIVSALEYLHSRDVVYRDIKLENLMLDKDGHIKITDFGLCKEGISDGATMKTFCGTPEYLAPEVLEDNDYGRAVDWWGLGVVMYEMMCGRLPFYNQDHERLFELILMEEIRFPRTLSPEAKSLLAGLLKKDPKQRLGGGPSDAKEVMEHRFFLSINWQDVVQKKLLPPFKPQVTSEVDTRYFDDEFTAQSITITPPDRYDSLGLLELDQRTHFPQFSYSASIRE
Phosphatidylinositol 4,5-bisphosphate 3-kinase catalytic subunit gamma isoform (Homo sapiens), sequence (P48736 whole entry, looked up, canonical isoform): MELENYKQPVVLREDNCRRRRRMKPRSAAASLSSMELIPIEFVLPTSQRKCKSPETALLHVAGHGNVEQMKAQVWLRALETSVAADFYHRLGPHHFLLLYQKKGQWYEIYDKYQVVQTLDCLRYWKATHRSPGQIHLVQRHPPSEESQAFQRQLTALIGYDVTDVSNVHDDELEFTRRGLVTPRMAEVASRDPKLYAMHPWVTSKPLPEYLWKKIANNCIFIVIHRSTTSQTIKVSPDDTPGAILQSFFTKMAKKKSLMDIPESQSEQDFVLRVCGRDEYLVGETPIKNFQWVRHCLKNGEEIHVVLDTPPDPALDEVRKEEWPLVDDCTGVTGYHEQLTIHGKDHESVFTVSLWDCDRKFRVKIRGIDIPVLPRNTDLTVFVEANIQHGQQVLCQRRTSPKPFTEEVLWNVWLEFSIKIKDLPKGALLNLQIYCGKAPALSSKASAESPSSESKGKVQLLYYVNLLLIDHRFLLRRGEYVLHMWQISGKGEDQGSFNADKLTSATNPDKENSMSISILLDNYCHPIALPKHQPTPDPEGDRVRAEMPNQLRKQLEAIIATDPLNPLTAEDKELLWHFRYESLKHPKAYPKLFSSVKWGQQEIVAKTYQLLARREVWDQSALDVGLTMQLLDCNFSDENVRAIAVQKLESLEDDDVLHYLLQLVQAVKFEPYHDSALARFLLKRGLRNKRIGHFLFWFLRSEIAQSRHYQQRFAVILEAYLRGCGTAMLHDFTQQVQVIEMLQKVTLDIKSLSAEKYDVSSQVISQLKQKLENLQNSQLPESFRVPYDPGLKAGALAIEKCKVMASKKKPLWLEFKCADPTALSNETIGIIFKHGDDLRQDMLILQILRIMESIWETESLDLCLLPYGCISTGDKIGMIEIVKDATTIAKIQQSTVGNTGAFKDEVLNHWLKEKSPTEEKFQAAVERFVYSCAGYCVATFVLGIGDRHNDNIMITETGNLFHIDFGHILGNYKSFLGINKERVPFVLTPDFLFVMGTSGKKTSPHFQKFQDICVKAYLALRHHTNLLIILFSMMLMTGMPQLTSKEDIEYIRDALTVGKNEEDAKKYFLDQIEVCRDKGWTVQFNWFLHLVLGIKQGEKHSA
Serine/threonine-protein kinase pim-2 (Homo sapiens), sequence (Q9P1W9 whole entry, looked up): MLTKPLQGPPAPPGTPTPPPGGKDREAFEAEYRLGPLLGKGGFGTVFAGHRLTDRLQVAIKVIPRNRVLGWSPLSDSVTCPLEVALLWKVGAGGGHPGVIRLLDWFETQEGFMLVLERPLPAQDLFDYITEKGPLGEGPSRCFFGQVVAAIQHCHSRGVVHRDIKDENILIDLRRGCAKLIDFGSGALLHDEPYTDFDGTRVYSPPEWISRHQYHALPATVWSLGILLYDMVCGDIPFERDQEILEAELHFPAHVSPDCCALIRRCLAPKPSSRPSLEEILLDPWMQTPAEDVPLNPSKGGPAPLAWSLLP
Mitogen-activated protein kinase 11 (Homo sapiens), sequence (Q15759 whole entry): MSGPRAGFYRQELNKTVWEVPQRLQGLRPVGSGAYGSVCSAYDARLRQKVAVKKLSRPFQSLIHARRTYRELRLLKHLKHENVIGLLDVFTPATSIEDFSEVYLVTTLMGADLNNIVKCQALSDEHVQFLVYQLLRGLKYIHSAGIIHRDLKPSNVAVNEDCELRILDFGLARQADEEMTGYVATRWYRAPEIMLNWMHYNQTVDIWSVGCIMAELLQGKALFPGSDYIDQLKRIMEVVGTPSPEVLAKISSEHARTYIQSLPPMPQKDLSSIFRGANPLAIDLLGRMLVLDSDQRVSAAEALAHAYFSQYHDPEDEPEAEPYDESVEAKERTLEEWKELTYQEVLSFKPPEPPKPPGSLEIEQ

Selectivity ratio [1]: 6 | Activity [2]: 5.2% | Activity [3]: 100% | Activity [4]: 100% | Activity [5]: 7.4%
SMILES: CO[C@@H]1[C@H](N(C)C(=O)CCC(=O)NCCC(=O)NCCC(=O)NCCC(N)=O)C[C@H]2O[C@]1(C)n1c3ccccc3c3c4c(c5c6ccccc6n2c5c31)C(=O)NC4

Activity [6]: 60% | Activity [7]: 100% | Activity [8]: 100% | Activity [9]: 14%
SMILES: CO[C@@H]1[C@H](N(C)C(=O)CCC(=O)NCCC(=O)NCCC(=O)NCCC(=O)NCCC(=O)NCCC(=O)NCCC(=O)NCCC(=O)N[C@H]2CSSC[C@@H](C(=O)NCC(N)=O)NC(=O)CNC(=O)[C@H](Cc3ccccc3)NC(=O)[C@H](C(C)C)NC(=O)[C@H](CCCNC(=N)N)NC(=O)[C@H](Cc3ccccc3)NC(=O)[C@H](C(C)C)NC2=O)C[C@H]2O[C@]1(C)n1c3ccccc3c3c4c(c5c6ccccc6n2c5c31)C(=O)NC4 ({Staurosporine-Suc-βAla-βAla-βAla-βAla-βAla-βAla-βAla}-CVFRVFGCG-NH2; disulfide 1-8)

Activity [10]: 100% | Activity [11]: 99% | Activity [12]: 85% | Activity [13]: 42% | Activity [14]: 48%
SMILES: CO[C@@H]1[C@H](N(C)C(=O)CCC(=O)NCCC(=O)NCCC(=O)NCCC(=O)NCCC(=O)NCCC(=O)NCCC(=O)NCCC(=O)N[C@H]2CNC(=O)C[C@@H](C(N)=O)NC(=O)CNC(=O)[C@H](Cc3ccccc3)NC(=O)[C@H](C(C)C)NC(=O)[C@H](CCCNC(=N)N)NC(=O)[C@H](Cc3ccccc3)NC(=O)[C@H](C(C)C)NC2=O)C[C@H]2O[C@]1(C)n1c3ccccc3c3c4c(c5c6ccccc6n2c5c31)C(=O)NC4 ({Staurosporine-Suc-βAla-βAla-βAla-βAla-βAla-βAla-βAla}-[Dap]VFRVFGD-NH2; lactam 1-8)
